Laboratory results reported in ChEMBL document CHEMBL4396873, “Discovery of Potent, Selective, and Short-Acting Peptidic V2 Receptor Agonists” (J Med Chem, 2019).
Calls of active or inactive are those of the source. No cut-off for these calls is given here. Numbered stars: 1 amine (or outer) side, 2 acyl side, 3 side chain; on linkers, the order of the positions; unused ones are H or OH. Bridge positions count the residues as written; N and C are the ends. Square brackets hold non-standard residues; d marks the D form. Peptide text beside a SMILES is read from it. * marks the point of attachment. Phe(4-Cl) = N[C@@H](Cc1ccc(Cl)cc1)C(=O)O; Phe(4-Et) = CCc1ccc(C[C@H](N)C(=O)O)cc1; Phe(4-F) = N[C@@H](Cc1ccc(F)cc1)C(=O)O; Phe(4-Me) = Cc1ccc(C[C@H](N)C(=O)O)cc1; 2Thi = N[C@@H](Cc1cccs1)C(=O)O; X4 = N=C(N)NCCC[C@@H](CO)N*; X2 = N=C(N)NCCC[C@H](CO)N*; hCys = N[C@@H](CCS)C(=O)O; X1 = O=C(CCC[*:2])[*:1]; X3 = O=C(CC[*:2])[*:1]

Key:
[1] = Clearance in Sprague-Dawley rat at 0.1 mg/kg, iv administered as cassette dose by LC-MS/MS analysis; assay type: ADME, organism-based; conditions: in vivo
Oxytocin receptor = molecular target: T1, Oxytocin receptor (Homo sapiens, UniProt P30559); assay: Agonist activity at human OTR stably expressed in CHOK1 cells by NFAT-luciferase reporter gene assay; assay type: cell-based
T1 sequence (P30559 whole entry): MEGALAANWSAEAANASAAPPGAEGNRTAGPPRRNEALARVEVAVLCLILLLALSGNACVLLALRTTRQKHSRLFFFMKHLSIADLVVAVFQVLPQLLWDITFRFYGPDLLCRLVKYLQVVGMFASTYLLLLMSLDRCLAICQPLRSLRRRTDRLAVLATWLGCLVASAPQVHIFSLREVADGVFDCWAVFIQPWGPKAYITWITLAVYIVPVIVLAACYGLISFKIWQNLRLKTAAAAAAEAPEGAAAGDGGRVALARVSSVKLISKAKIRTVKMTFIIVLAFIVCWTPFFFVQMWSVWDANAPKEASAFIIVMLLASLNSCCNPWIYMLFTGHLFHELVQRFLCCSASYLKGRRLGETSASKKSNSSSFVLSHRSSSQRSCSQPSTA

[2] = Protein binding in rat plasma at 200 to 1000 ng/ml measured after 15 mins by UC-LC/MS/MS analysis; assay type: ADME, cell-free; conditions: read-out: PPB (converted)
Outline: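 Peptide spiked into rat plasma to final 200-1000 ng/mL, incubated 15 min at 37 °C, ultracentrifuged at 773,000 xg for 30 min at 37 °C; middle-layer sample quantified by LC/MS/MS; binding (%) = (Ci − Cm)/Ci × 100; quadruplicate.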

Vasopressin V1a receptor = Vasopressin V1a receptor (Homo sapiens, UniProt P37288); assay: Agonist activity at recombinant human V1a receptor expressed in HEK293 cells up to 1000 nM measured after 5 hrs by luciferase reporter gene assay; assay type: cell-based; conditions: hek293, 5 h
Vasopressin V2 receptor = Vasopressin V2 receptor (Homo sapiens, UniProt P30518); assay: Agonist activity at recombinant human V2 receptor expressed in HEK293 cells measured after 5 hrs by cAMP response element driven luciferase reporter gene assay; assay type: functional, cell-based
[3] = Non-renal clearance in nephrectomized Sprague-Dawley rat at 0.1 mg/kg, iv administered as cassette dose by LC-MS/MS analysis; assay type: ADME, organism-based; conditions: in vivo
[4] = molecular target: T2, Oxytocin receptor (Homo sapiens) (UniProt P30559); assay: Agonist activity at human OTR stably expressed in CHOK1 cells up to 10000 nM by NFAT-luciferase reporter gene assay; assay type: cell-based
T2 sequence (whole entry): T1 sequence (P30559 whole entry)

[5] = molecular target: T2, Oxytocin receptor (Homo sapiens); assay: Agonist activity at human OTR stably expressed in CHOK1 cells by NFAT-luciferase reporter gene assay relative to control; assay type: cell-based

Chain of Vasopressin V1a receptor (P37288 whole entry): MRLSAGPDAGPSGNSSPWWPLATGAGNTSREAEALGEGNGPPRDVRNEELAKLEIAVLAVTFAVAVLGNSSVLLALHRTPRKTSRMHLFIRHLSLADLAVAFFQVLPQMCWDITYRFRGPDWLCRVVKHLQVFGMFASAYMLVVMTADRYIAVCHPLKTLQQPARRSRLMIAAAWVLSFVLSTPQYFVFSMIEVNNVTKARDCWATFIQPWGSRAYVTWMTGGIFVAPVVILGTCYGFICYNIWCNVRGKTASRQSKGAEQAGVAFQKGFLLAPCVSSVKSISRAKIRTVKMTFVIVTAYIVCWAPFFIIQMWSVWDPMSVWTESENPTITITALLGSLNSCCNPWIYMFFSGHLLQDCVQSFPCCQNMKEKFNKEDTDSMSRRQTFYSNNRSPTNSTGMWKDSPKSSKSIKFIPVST
Chain of Vasopressin V2 receptor (P30518 whole entry): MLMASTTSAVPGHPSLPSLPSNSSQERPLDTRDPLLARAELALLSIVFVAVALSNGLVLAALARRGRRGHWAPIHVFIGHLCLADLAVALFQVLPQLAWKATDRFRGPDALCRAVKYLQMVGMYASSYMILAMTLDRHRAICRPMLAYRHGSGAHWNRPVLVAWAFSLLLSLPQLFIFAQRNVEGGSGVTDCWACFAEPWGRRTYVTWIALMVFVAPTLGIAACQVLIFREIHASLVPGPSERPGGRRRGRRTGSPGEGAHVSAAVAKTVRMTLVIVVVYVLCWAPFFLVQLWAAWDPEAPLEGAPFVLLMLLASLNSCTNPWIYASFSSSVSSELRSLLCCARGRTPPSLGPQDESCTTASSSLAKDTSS

| Compound | clearance [1] | EC50 (Oxytocin receptor) | fraction unbound at […] [2] | Activity (Vasopressin V1a receptor) | EC50 (Vasopressin V2 receptor) | CL [3] | Activity [4] | Efficacy [5] |
| --- | --- | --- | --- | --- | --- | --- | --- | --- |
| CC(C)[C@@H]1NC(=O)[C@H](Cc2ccc(F)cc2)NC(=O)[C@H](Cc2ccc(Cl)cc2)NC(=O)CCCSC[C@@H](C(=O)N2CCC[C@H]2C(=O)N[C@@H](CO)CCCNC(=N)N)NC(=O)[C@H](CC(N)=O)NC1=O ([Phe(4-Cl)][Phe(4-F)]VNCP-X2; linker N-5 via X1) | 3.8 mL/min/kg | > 10000 nM | 0.07 | Not Active | – | – | – | – |
| CC(C)[C@@H]1NC(=O)[C@H](Cc2ccc(F)cc2)NC(=O)[C@H](Cc2ccc(Cl)cc2)NC(=O)CCCSC[C@@H](C(=O)N2CSC[C@H]2C(=O)N[C@H](CCCNC(=N)N)C(=O)NCCc2cccs2)NC(=O)[C@H](CC(N)=O)NC1=O | 27 mL/min/kg | – | 0.04 | Not Active | 0.3 nM | 100% | inactive | – |
| CCNC(=O)[C@@H](CCCNC(=N)N)NC(=O)[C@@H]1CSCN1C(=O)[C@@H]1CCSCCC(=O)N[C@@H](Cc2ccc(Cl)cc2)C(=O)N[C@@H](Cc2cccs2)C(=O)N[C@@H](C(C)C)C(=O)N[C@@H](CC(N)=O)C(=O)N1 | 11 mL/min/kg | – | 0.08 | Not Active | 0.11 nM | – | inactive | – |
| CCNC(=O)[C@@H](CCCNC(=N)N)NC(=O)[C@@H]1CCCN1C(=O)[C@@H]1CCSCCC(=O)N[C@@H](Cc2ccc(Cl)cc2)C(=O)N[C@@H](Cc2cccs2)C(=O)N[C@@H](C(C)C)C(=O)N[C@@H](CC(N)=O)C(=O)N1 | 5.3 mL/min/kg | – | 0.1 | Not Active | 0.19 nM | 67% | inactive | – |
| CC(C)[C@@H]1NC(=O)[C@H](Cc2cccs2)NC(=O)[C@H](Cc2ccc(Cl)cc2)NC(=O)CCCSC[C@@H](C(=O)N2CSC[C@H]2C(=O)N[C@H](CCCNC(=N)N)C(=O)NCCc2cccs2)NC(=O)[C@H](CC(N)=O)NC1=O | 34 mL/min/kg | – | 0.07 | Not Active | 0.17 nM | 100% | inactive | – |
| CC(C)[C@@H]1NC(=O)[C@H](Cc2cccs2)NC(=O)[C@H](Cc2ccc(Cl)cc2)NC(=O)CCCSC[C@@H](C(=O)N2CSC[C@H]2C(=O)N[C@H](CCCNC(=N)N)C(=O)NCc2ccccc2)NC(=O)[C@H](CC(N)=O)NC1=O | 38 mL/min/kg | 140 nM | 0.09 | Not Active | – | 100% | – | 32% |
| CCNC(=O)[C@@H](CCCNC(=N)N)NC(=O)[C@@H]1CCCN1C(=O)[C@@H]1CSSCCC(=O)N[C@@H](Cc2ccc(Cl)cc2)C(=O)N[C@@H](Cc2cccs2)C(=O)N[C@@H](C(C)C)C(=O)N[C@@H](CC(N)=O)C(=O)N1 | 11 mL/min/kg | – | 0.12 | Not Active | 0.32 nM | 81% | inactive | – |

Further lines, results first:

| clearance [1] | EC50 (Oxytocin receptor) | fraction unbound at […] [2] | Activity (Vasopressin V1a receptor) | EC50 (Vasopressin V2 receptor) | CL [3] | Activity [4] | Efficacy [5] | Compound |
| --- | --- | --- | --- | --- | --- | --- | --- | --- |
| 6.9 mL/min/kg | 160 nM | 0.74 | Not Active | 0.08 nM | – | – | – | CC(C)[C@@H]1NC(=O)[C@H](Cc2cccs2)NC(=O)[C@H](Cc2ccc(O)cc2)NC(=O)CCSCC[C@@H](C(=O)N2CCC[C@H]2C(=O)N[C@@H](CO)CCCNC(=N)N)NC(=O)[C@H](CC(N)=O)NC1=O (Y[2Thi]VN[hCys]P-X2; linker N-5 via X3) |
| 2.8 mL/min/kg | > 10000 nM | 0.11 | Not Active | – | 66% | – | – | CC(C)[C@@H]1NC(=O)[C@H](Cc2cccs2)NC(=O)[C@H](Cc2ccc(Cl)cc2)NC(=O)CCSCC[C@@H](C(=O)N2CCC[C@H]2C(=O)N[C@@H](CO)CCCNC(=N)N)NC(=O)[C@H](CC(N)=O)NC1=O ([Phe(4-Cl)][2Thi]VN[hCys]P-X2; linker N-5 via X3) |
| 9.4 mL/min/kg | > 10000 nM | 0.16 | Not Active | 0.35 nM | 80% | – | – | CCc1ccc(C[C@@H]2NC(=O)CCCSC[C@@H](C(=O)N3CCC[C@H]3C(=O)N[C@@H](CO)CCCNC(=N)N)NC(=O)[C@H](CC(N)=O)NC(=O)[C@H](C(C)C)NC(=O)[C@H](Cc3cccs3)NC2=O)cc1 ([Phe(4-Et)][2Thi]VNCP-X2; linker N-5 via X1) |
| 9.1 mL/min/kg | – | 0.18 | Not Active | 0.27 nM | – | inactive | – | CNC(=O)[C@@H](CCCNC(=N)N)NC(=O)[C@@H]1CCCN1C(=O)[C@@H]1CSCCCC(=O)N[C@@H](Cc2ccc(Cl)cc2)C(=O)N[C@@H](Cc2cccs2)C(=O)N[C@@H](C(C)C)C(=O)N[C@@H](CC(N)=O)C(=O)N1 |
| 15 mL/min/kg | – | 0.15 | Not Active | 0.45 nM | 58% | inactive | – | CC(C)NC(=O)[C@@H](CCCNC(=N)N)NC(=O)[C@@H]1CCCN1C(=O)[C@@H]1CSCCCC(=O)N[C@@H](Cc2ccc(Cl)cc2)C(=O)N[C@@H](Cc2cccs2)C(=O)N[C@@H](C(C)C)C(=O)N[C@@H](CC(N)=O)C(=O)N1 |
| 8.1 mL/min/kg | 230 nM | 0.85 | Not Active | 0.1 nM | – | – | – | CC(C)[C@@H]1NC(=O)[C@H](Cc2cccs2)NC(=O)[C@H](Cc2ccc(O)cc2)NC(=O)CCCSC[C@@H](C(=O)N2CCC[C@H]2C(=O)N[C@H](CO)CCCNC(=N)N)NC(=O)[C@H](CC(N)=O)NC1=O (Y[2Thi]VNCP-X4; linker N-5 via X1) |
| 4 mL/min/kg | > 10000 nM | 0.2 | Not Active | – | – | – | – | CC(C)[C@@H]1NC(=O)[C@H](Cc2cccs2)NC(=O)[C@H](Cc2ccc(Cl)cc2)NC(=O)CCCSC[C@@H](C(=O)N2CCC[C@H]2C(=O)N[C@@H](CO)CCCNC(=N)N)NC(=O)[C@H](CC(N)=O)NC1=O ([Phe(4-Cl)][2Thi]VNCP-X2; linker N-5 via X1) |
| 5.3 mL/min/kg | > 10000 nM | 0.32 | Not Active | – | 30% | – | – | Cc1ccc(C[C@@H]2NC(=O)CCCSC[C@@H](C(=O)N3CCC[C@H]3C(=O)N[C@@H](CO)CCCNC(=N)N)NC(=O)[C@H](CC(N)=O)NC(=O)[C@H](C(C)C)NC(=O)[C@H](Cc3cccs3)NC2=O)cc1 ([Phe(4-Me)][2Thi]VNCP-X2; linker N-5 via X1) |
| 14 mL/min/kg | – | 0.55 | Not Active | 0.26 nM | 71% | inactive | – | CC(C)[C@@H]1NC(=O)[C@H](Cc2cccs2)NC(=O)[C@H](Cc2ccc(O)cc2)NC(=O)CCCSC[C@@H](C(=O)N2CCC[C@H]2C(=O)N[C@H](CCCNC(=N)N)C(=O)NCc2ccccc2)NC(=O)[C@H](CC(N)=O)NC1=O |
| 8.1 mL/min/kg | > 10000 nM | 0.19 | Not Active | – | – | – | – | CC(C)[C@@H]1NC(=O)[C@H](Cc2cccs2)NC(=O)[C@H](Cc2ccc(Cl)cc2)NC(=O)CCCSC[C@@H](C(=O)N2CCC[C@H]2C(=O)N[C@H](CO)CCCNC(=N)N)NC(=O)[C@H](CC(N)=O)NC1=O ([Phe(4-Cl)][2Thi]VNCP-X4; linker N-5 via X1) |
